The values below come from ChEMBL document CHEMBL4354861, “Re-Evaluating the Mechanism of Action of α,β-Unsaturated Carbonyl DUB Inhibitors b-AP15 and VLX1570: A Paradigmatic Example of Unspecific Protein Cross-linking with Michael Acceptor Motif-Containing Drugs” (J Med Chem, 2020).

Experiment [1] relates to HeLa. Put plainly: Inhibition of deubiquitinase in human HeLa cell extracts assessed as induction of accumulation of high molecular weight mTOR proteins at 1 uM incubated for 2 hrs by immunoblot analysis. Format: cell-free.
Experiment [2] deals with U2OS. Description: Cytotoxicity in human U2OS cells assessed as reduction in cell viability incubated for 72 hrs Cell-titer Glo reagent based assay. Format: functional. An outline of the steps: (§1)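 KMS11 (RPMI, seeded 25,000/well) or U2OS (DMEM, 10,000/well, adhered overnight) given varying concentrations, 72 h, biological triplicates, DMSO and bortezomib controls. CellTiter Glo luminescence; EC50 by dose-response fit.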

Experiment [3] relates to KMS-11. Put plainly: Cytotoxicity in human KMS11 cells assessed as reduction in cell viability incubated for 72 hrs Cell-titer Glo reagent based assay. Type of experiment: functional. The following applies: KMS-11, 72 h. A digest of the protocol:
as §1

For experiment [4], the target named is Anamorsin (Homo sapiens) (UniProt Q6FI81). Put plainly: Inhibition of recombinant purified CIAPIN1 (unknown origin) assessed as accumulation of protein aggregates at 0.1 to 1.6 uM incubated for 1 to 6 hrs by size exclusion chromatography. On the technique in general: Size exclusion chromatography separates by hydrodynamic size, large species first.
The test system of experiment [5] is HeLa. Description: Inhibition of deubiquitinase in human HeLa cell extracts assessed as inhibition of HA-Ub-C2Br probe labeling at 1 to 100 uM incubated for 30 mins by immunoblot analysis. Type of experiment: cell-free. Background: In western blotting, separated proteins are transferred to a membrane and probed.
Experiment [6] deals with T1, Ubiquitin carboxyl-terminal hydrolase 28 (Homo sapiens) (UniProt Q96RU2).
T1 sequence (whole entry): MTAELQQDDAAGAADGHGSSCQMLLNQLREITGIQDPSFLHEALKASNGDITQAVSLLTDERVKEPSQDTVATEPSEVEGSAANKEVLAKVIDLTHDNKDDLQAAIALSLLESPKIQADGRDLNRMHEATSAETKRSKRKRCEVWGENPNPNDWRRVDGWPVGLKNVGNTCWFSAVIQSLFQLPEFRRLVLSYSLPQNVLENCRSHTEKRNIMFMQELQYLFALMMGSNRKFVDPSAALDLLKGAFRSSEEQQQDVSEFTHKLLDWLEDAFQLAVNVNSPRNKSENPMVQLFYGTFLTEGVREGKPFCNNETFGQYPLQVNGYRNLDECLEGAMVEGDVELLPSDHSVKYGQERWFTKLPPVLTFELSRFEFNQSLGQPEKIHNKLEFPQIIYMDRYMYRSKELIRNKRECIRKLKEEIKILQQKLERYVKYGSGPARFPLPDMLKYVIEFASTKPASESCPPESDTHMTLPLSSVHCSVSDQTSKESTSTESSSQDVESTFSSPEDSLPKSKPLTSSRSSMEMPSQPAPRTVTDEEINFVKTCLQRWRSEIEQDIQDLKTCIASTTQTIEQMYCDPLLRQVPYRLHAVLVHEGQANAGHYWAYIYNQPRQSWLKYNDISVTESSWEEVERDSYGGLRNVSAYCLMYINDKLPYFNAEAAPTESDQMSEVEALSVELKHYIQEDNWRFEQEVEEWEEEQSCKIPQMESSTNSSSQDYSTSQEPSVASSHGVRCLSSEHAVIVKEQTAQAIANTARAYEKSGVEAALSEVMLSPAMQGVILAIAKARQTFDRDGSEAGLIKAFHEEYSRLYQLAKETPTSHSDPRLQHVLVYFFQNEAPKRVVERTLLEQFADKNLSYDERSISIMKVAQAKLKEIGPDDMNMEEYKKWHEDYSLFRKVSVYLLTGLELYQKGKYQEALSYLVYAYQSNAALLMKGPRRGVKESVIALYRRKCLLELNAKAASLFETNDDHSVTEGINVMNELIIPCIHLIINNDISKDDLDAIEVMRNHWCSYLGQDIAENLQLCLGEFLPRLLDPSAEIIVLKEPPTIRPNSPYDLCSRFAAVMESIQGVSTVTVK
Put plainly: Inhibition of USP28 in human HeLa cell extracts assessed as inhibition of HA-Ub-C2Br probe labeling at 1 to 100 uM incubated for 30 mins by immunoblot analysis. Format: cell-free.

Experiment [7] has as its system KMS-11. Put plainly: Cytotoxicity in human KMS11 cells assessed as reduction in cell viability at 1 to 10 uM incubated for 16 hrs in presence of GSH by Alamar blue assay. Format: functional, cell-based. A digest of the protocol:
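KMS11 seeded at 80,000/well, treated with 1 or 10 µM compound with or without 1 mM GSH for 16 h, 6 biological replicates. Alamar blue fluorescence read at 560/590 nm, normalised to DMSO control.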

In experiment [8] the target is T2, Ubiquitin carboxyl-terminal hydrolase isozyme L5 (Homo sapiens) (UniProt Q9Y5K5).
T2 sequence (whole entry): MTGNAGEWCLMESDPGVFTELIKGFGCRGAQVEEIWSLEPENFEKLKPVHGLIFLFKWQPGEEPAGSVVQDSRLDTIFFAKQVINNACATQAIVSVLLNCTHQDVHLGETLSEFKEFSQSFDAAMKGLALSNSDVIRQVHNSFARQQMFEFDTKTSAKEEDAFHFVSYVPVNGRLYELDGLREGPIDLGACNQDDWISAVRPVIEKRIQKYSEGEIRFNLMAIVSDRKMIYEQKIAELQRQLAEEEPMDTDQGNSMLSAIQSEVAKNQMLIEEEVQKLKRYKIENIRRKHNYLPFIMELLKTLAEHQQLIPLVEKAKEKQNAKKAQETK
Description: Covalent binding affinity to UCH-37 in human U2OS cells at 20 uM using probe-1 by ABPP analysis. Type of experiment: cell-based. A digest of the protocol:
(§2)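 U2OS cells pre-incubated 30 min with competitor (0, 5 or 20 µM), then 5 µM probe 1 for 1 h, in triplicate. Lysates in Triton/SDS buffer mixed with heavy R10K8-labelled probe-treated spike, CuAAC-tagged, NeutrAvidin-enriched, reduced, alkylated, trypsin-digested overnight at 37 °C, LC-MS/MS. Log2(L/H) ratios median-normalised and expressed relative to the no-inhibitor condition.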

Experiment [9] concerns the target Ubiquitin carboxyl-terminal hydrolase 14 (Homo sapiens) (UniProt P54578). Description: Covalent binding affinity to USP14 in human U2OS cells at 20 uM using probe-1 by ABPP analysis. Format: cell-based. An outline of the steps: as §2
The target of experiment [10] is T1, Ubiquitin carboxyl-terminal hydrolase 28 (Homo sapiens). Description: Covalent binding affinity to USP28 in human U2OS cells at 20 uM using probe-1 by ABPP analysis. Type of experiment: cell-based. An outline of the steps:
as §2

Experiment [11] concerns the target Anamorsin (Homo sapiens) (UniProt Q6FI81). Put plainly: Covalent binding affinity to CIAPIN1 in human U2OS cells at 20 uM using probe-1 by ABPP analysis. Type of experiment: cell-based. A digest of the protocol: as §2
The target is the same in experiment [12]. Description: Inhibition of CIAPIN1 in human KMS11 crude cell extracts assessed as induction of formation of high molecular weight complexes with CIAPIN1 at 20 uM incubated for 2 hrs by immunoblot analysis.
Experiment [13] has the same target. Put plainly: Inhibition of CIAPIN1 in human KMS11 crude cell extracts assessed as induction of formation of high molecular weight complexes with CIAPIN1 at 20 uM incubated for 2 hrs in presence of GSH by immunoblot analysis.
Experiment [14] shares this target. Description: Inhibition of recombinant purified CIAPIN1 (unknown origin) assessed as increase in high molecular weight CIAPIN1 complexes at 1 to 10 molar equivalent 1 by SDS-PAGE and Coomassie Blue staining based method. An outline of the steps: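 Recombinant CIAPIN1 (1 mg/mL) incubated with DMSO (0.16%) or compound at 1x, 2x, 5x or 10x molar excess, 30 min at 4 °C. Resolved by SDS-PAGE with Coomassie staining.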

The target is the same in experiment [15]. Description: Inhibition of recombinant purified CIAPIN1 (unknown origin) assessed as covalent adduct formation at 10 molar equivalents incubated for 2 hrs by electrospray MS analysis. A digest of the protocol: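 His-tagged full-length human CIAPIN1 (AA1-312, C-terminal 7x His/TEV, 27 µM) incubated with 10 molar equivalents of compound (270 µM) in PBS for 2 h at room temperature, then analysed intact by ES-MS.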

For experiment [16] the target is unchanged. Put plainly: Inhibition of recombinant purified CIAPIN1 (unknown origin) assessed as disruption of intra-chain disulfide bond in unmodified peptide containing Cys249.
For experiment [17] the target is unchanged. Put plainly: Inhibition of CIAPIN1 in human KMS11 cells assessed as induction of protein aggregation at 100 nM incubated for 1 hr by immunoblot analysis. Type of experiment: cell-based.
For experiment [18] the target is unchanged. Put plainly: Inhibition of CIAPIN1 in human KMS11 cells assessed as induction of high molecular weight complex formation at 100 nM incubated for 6 hrs by immunoblot analysis. Format: cell-based.
For experiment [19] the target is unchanged. Description: Inhibition of CIAPIN1 in human KMS11 cells assessed as deletion of depletion of stable CIAPIN1 levels at 100 nM incubated for 6 hrs by immunoblot analysis. Format: cell-based.
The target is the same in experiment [20]. Put plainly: Inhibition of recombinant purified CIAPIN1 (unknown origin) assessed as covalent modification of cysteine residues incubated for 30 mins LC-MS/MS analysis.

Active and inactive are the calls of the source. No cut-off for these calls is given here.

Anamorsin (Homo sapiens), sequence (Q6FI81 whole entry): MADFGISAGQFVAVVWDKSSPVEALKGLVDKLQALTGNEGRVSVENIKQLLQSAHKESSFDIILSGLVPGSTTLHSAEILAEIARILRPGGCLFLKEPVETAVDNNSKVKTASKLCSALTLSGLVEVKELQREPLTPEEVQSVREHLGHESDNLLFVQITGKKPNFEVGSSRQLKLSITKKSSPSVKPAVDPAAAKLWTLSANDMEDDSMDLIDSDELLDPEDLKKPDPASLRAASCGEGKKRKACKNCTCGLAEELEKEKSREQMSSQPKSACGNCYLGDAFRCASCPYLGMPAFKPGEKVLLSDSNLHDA
Ubiquitin carboxyl-terminal hydrolase 14 (Homo sapiens), sequence (P54578 whole entry): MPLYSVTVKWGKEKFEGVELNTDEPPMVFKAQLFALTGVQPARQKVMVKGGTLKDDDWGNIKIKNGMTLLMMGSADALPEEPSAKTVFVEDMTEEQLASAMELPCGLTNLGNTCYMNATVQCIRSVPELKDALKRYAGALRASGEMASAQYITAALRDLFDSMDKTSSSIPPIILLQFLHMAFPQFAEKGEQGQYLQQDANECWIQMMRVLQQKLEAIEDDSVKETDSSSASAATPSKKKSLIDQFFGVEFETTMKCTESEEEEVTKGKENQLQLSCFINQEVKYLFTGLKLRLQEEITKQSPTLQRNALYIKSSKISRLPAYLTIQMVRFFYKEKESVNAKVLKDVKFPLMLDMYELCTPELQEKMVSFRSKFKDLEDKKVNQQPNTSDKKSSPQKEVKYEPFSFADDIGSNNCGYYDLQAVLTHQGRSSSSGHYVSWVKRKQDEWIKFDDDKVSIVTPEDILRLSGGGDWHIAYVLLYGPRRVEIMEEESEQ

Turning to `COc1cc(/C=C/C(=O)CC(=O)/C=C/c2ccc(O)c(OC)c2)ccc1O`, the inhibition entry in experiment [1] was “Active”.

What is called EC50 is the concentration that produces a half-maximal response. Turning to `C#CCC(=O)N1CC/C(=C\c2ccc(F)c([N+](=O)[O-])c2)C(=O)/C(=C/c2ccc(F)c([N+](=O)[O-])c2)C1`, the EC50 came to 81 nM in experiment [2] and 46 nM in [3].

For `C=CC(=O)N1CC/C(=C\c2ccc(F)c([N+](=O)[O-])c2)C(=O)/C(=C/c2ccc(F)c([N+](=O)[O-])c2)C1`, the EC50 in experiment [2] worked out at 98 nM; in [3], 43 nM. For the same compound, the inhibition entry in experiment [4], in [5], in experiment [6], in experiment [12], in experiment [14] and in experiment [15] was “Active” each time. The inhibition result in [16], in experiment [17], in [18], in [19] and in experiment [20] was “Active” each time. Besides, the result in experiment [7], in experiment [8], in [9] and in [10] was inactive. In addition, in [11], the outcome was Active. Also, the inhibition entry in experiment [13] was “inactive”.
